MrgX1 PAM: positive allosteric modulators of MrgX1, primary screen, HEK293 cells, Fluo-4 calcium flux; B-score at 10 µM; Mas-related G-protein coupled receptor member X1 (Homo sapiens), Q96LB2; FDSS; hits give high values; 310,000 compounds, 0.63% hits;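 active = plate-corrected calcium response at least 3 library SD above typical, normal starting fluorescence, not activating the receptor alone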;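 also: compound read alongside a low EC10 to EC30 dose of BAM8-22 agonist; peak minus trough fluorescence over baseline measured at the second addition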
Target sequence (Q96LB2 whole entry, looked up): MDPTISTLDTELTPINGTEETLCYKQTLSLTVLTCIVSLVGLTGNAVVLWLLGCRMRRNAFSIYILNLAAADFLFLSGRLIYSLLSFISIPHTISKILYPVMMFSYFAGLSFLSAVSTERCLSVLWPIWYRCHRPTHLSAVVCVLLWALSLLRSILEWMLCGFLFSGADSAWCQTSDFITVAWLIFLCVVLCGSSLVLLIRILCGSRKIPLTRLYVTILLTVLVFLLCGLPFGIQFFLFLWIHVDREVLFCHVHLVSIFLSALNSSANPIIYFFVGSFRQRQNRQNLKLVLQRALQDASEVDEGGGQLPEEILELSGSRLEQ
MrgX1 antag: antagonists of human MrgX1 receptor, primary screen, HEK293 cells, Fluo-4 calcium flux; Mas-related G-protein coupled receptor member X1 (Homo sapiens), Q96LB2; BAM8-22 antagonism; hits give low values; B-score at 10 µM; 310,000 compounds, 1.3% hits; AID 588676, 2011;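 active = calcium-response B-score plate-corrected more than 3 library SD below zero, starting fluorescence within 5 deviations, no agonist response on first addition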;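 also: peak minus trough fluorescence over baseline after final BAM8-22 challenge near maximal dose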
RGS4 block: RGS4 inhibitors, primary screen, cell-based, HEK293 M3R inducible RGS4, calcium flux. Regulator of G-protein signaling 4 (Homo sapiens), P49798. Fluo-4 calcium flux; hits give high values; triggered by carbachol at its EC20. B-score at 10 µM. 310,000 compounds, 0.45% hits;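 active = B-score, a plate-corrected calcium signal, over three deviations above library mean, with baseline fluorescence within five deviations of library mean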;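 also: RGS4 expression induced by doxycycline in cells with stable M3 receptor; B-score is computed from the integrated fluorescence ratio over baseline after carbachol; higher B-score means a larger calcium signal and so more RGS4 inhibition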
Target sequence (P49798 whole entry, looked up): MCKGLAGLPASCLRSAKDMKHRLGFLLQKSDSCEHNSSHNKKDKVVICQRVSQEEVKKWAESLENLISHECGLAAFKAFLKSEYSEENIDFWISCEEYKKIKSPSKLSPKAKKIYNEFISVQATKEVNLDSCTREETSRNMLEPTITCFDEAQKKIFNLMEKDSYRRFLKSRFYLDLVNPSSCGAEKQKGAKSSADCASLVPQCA
RGS4 act: RGS4 potentiators or activators, primary screen, cell-based, HEK293 M3R inducible RGS4, calcium flux; 310,000 compounds, 0.92% hits; B-score at 10 µM; AID 463111, 2010; carbachol calcium flux Fluo4; hits give low values;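 active = B-score of the integrated calcium signal more than 4 SD below the library mean, with starting fluorescence not abnormally high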;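 also: negative B-score means reduced calcium response which marks RGS4 activation or potentiation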
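Assay system: Inducible-RGS4 HEK293 cells carrying M3 receptor | Schedule: Compound preincubation 20 min at room temperature before agonist | Signal: Kinetic calcium fluorescence imaging with Fluo4-AM dye, 2 µM | Read-out basis: B score from integrated fluorescence ratio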
MrgX1 ag: agonists of human MrgX1 receptor, primary screen, HEK293 cells, Fluo-4 calcium flux; Mas-related G-protein coupled receptor member X1 (Homo sapiens), Q96LB2; Fluo-4 calcium fluorescence, agonist mode; hits give high values; B-score at 10 µM; 310,000 compounds, 0.44% hits; AID 588627, 2011;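 active = calcium response B-score plate-corrected fluorescence ratio at least 3 library SD, with starting fluorescence B-score inside 5 SD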
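Material: HEK293 cells stably expressing human MrgX1 receptor | Quantity: 15,000 cells per well | Times: Cells plated overnight, dye loaded 0.5 h 37 °C, 0.5 h room temperature | Measured by: Kinetic Fluo-4 NW fluorescence of intracellular calcium | Control set: Positive and negative controls per plate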
MrgX1 allo conf: MrgX1 positive allosteric modulators, duplicate retest, confirmation, HEK293 cells, Fluo-4 calcium flux. shares compounds with MrgX1 PAM. Fluo-4 calcium fluorescence, FDSS. activation (ratio percentage), % at 10 µM. 1,200 compounds, 13% hits;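 active = ratio at least 3 SD above the weak peptide control, stable starting fluorescence, no direct agonism earlier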;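 also: compound followed by low BAM8-22 agonist challenge near EC20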
HEK293 Ca flux: nonspecific calcium signal in parental HEK293, confirmation, counter-screen for MrgX1 antagonist project, parental HEK293 cells, Fluo-4 calcium flux. shares compounds with MrgX1 antag. Fluo-4 calcium fluorescence, FDSS. fluorescence ratio F(max-min)/F0 at 10 µM. 4,000 compounds, 2% hits;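 active = duplicate-averaged calcium fluorescence ratio at least three times the standard deviation of buffer wells, a nonspecific response in parental cells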
HEK293 Ca counter: calcium response in parental HEK293 cells, primary screen, counter-screen for MrgX1 allosteric activator project, cell-based, Fluo-4 calcium flux, duplicate; shares compounds with MrgX1 antag; Fluo-4 fluorescence ratio; hits give high values; fluorescence ratio F(max-min)/F0 at 10 µM; 4,000 compounds, 0.4% hits;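 active = calcium fluorescence ratio, averaged over duplicates, at least 3 SD of the buffer-well ratio, meaning a nonspecific response in receptor-free cells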;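 also: untransfected parental HEK293 lacking MrgX1 used as counterscreen for MrgX1 allosteric activators; fluorescence change taken during the second addition on a kinetic imager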
HEK293 Ca cntr2: calcium response in parental HEK293 cells, primary screen, counter-screen for MrgX1 agonist project, cell-based, Fluo-4 calcium flux, duplicate, agonist mode. fluorescence ratio F(max-min)/F0 at 10 µM. 4,000 compounds, 8.7% hits. Fluo-4 calcium fluorescence (FDSS); hits give high values. AID 624115, 2012. shares compounds with MrgX1 antag;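 active = calcium fluorescence ratio at least three times the spread of buffer wells, meaning a non-specific response in parental cells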
Of the large screens only hits and unclear results are named; the others gave an inactive call (follow-up assays come after a bar, where shown). Compounds with a hit are over-represented: about 3.5% of the library has one in this group of screens.

Cc1cc(C(=O)NCc2ccccc2Cl)n(-c2ccccc2)n1	MrgX1 PAM 9.32 | MrgX1 allo conf inactive | HEK293 Ca flux inactive | HEK293 Ca counter inactive | HEK293 Ca cntr2 inactive
COc1cc(/C=C2/C(=N)N3N=C(CC(=O)N4CCOCC4)SC3=NC2=O)ccc1OCc1ccccc1	MrgX1 PAM 19 | MrgX1 allo conf 12% | HEK293 Ca flux inactive | HEK293 Ca counter inactive | HEK293 Ca cntr2 inactive
CCCCCn1nc(C(=O)OCC(=O)c2c(N)n(C)c(=O)n(C)c2=O)c2ccccc2c1=O	none
CCOC(=O)C1=C(C)N=c2s/c(=C/c3cccc(OCC(=O)O)c3)c(=O)n2C1c1ccc(F)cc1 (stereo unspecified)	none
CC(=O)Nc1ccc(N2CCN(c3ccc(C(F)(F)F)cn3)CC2)nc1	none
CN1CC=C2C(C#N)=C(N)C(C#N)(C#N)[C@H](c3ccoc3)[C@H]2C1	none
Cc1nn(C)c(C(=O)NC2C3CC4CC(C3)CC2C4)c1Cl (stereo unspecified)	MrgX1 PAM 13 | MrgX1 allo conf inactive | HEK293 Ca flux inactive | HEK293 Ca counter inactive | HEK293 Ca cntr2 inactive
N=C1S/C(=C\c2ccc(-c3ccccc3C(=O)O)o2)C(=O)N1c1ccc2c(c1)OCO2	none (no result: MrgX1 PAM, MrgX1 antag, MrgX1 ag)
COCC1CCCN(Cc2nc(C(c3ccccc3)c3ccccc3)no2)C1 (stereo unspecified)	MrgX1 PAM 14 | MrgX1 allo conf 10% | HEK293 Ca flux inactive | HEK293 Ca counter inactive | HEK293 Ca cntr2 inactive
Cc1cccc(NC(=O)CCNC(=O)c2ccc(Br)cc2)c1C	none
Cc1oc(-c2ccccc2Cl)nc1CN1CCCC1c1ccc(F)cc1 (stereo unspecified)	none
NC(=O)c1oc2ccccc2c1NC(=O)C1CCCCC1	MrgX1 PAM 10 | MrgX1 allo conf inactive | HEK293 Ca flux inactive | HEK293 Ca counter inactive | HEK293 Ca cntr2 inactive
CCC(c1nnnn1CCc1ccccc1)N1CCN(c2ccc(OC)cc2)CC1 (stereo unspecified)	MrgX1 PAM 7.7 | MrgX1 allo conf inactive | HEK293 Ca flux inactive | HEK293 Ca counter inactive | HEK293 Ca cntr2 inactive
COc1cc(S(=O)(=O)Nc2ccc(C)cc2)ccc1N=Cc1c(C)[nH]n(-c2ccc(C)cc2)c1=O	none
CC(Nc1nc(-c2ccc(F)cc2)cs1)c1nc2cc(Cl)c(N3CCCCC3)cc2n1CCCO (stereo unspecified)	none
CC(NC(=O)/C=C/c1ccco1)c1nc2ccccc2n1Cc1c(Cl)cccc1Cl (stereo unspecified)	none
CN(C)CCCOc1ccc2c(c1)Sc1ccccc1CC2=O	MrgX1 PAM 8.5 | MrgX1 allo conf inactive | HEK293 Ca flux inactive | HEK293 Ca counter inactive | HEK293 Ca cntr2 inactive
Cc1ccc(-c2[nH]ncc2C(=O)c2ccc(Br)cc2)c(O)c1	MrgX1 PAM 8.66 | MrgX1 allo conf inactive | HEK293 Ca flux inactive | HEK293 Ca counter inactive | HEK293 Ca cntr2 inactive
Cc1cccc(C)c1N(CC(=O)NCc1ccco1)C(=O)CNS(=O)(=O)c1ccc(F)cc1	none
CC1CN(C(=O)c2ccc(NS(=O)(=O)c3ccc(F)c(F)c3)cc2)CC(C)O1 (stereo unspecified)	none
Cc1cc2c(N3CCCCC3C)ncnc2s1 (stereo unspecified)	MrgX1 PAM 7.1 | MrgX1 allo conf inactive | HEK293 Ca flux inactive | HEK293 Ca counter inactive | HEK293 Ca cntr2 inactive
CCOC(=O)Cc1csc(NC(=S)NC(=O)c2ccc(Cl)cc2)n1	MrgX1 PAM 6.96 | MrgX1 allo conf inactive | HEK293 Ca flux inactive | HEK293 Ca counter inactive | HEK293 Ca cntr2 inactive
COc1ccc(CNC(=O)CN(C2CCCCC2)S(C)(=O)=O)cc1	none
CC(=O)Cc1nsc(NC(=O)c2ccc(Br)o2)n1	MrgX1 PAM 7.4 | MrgX1 allo conf inactive | HEK293 Ca flux inactive | HEK293 Ca counter inactive | HEK293 Ca cntr2 inactive
CCOC(=O)Cc1csc(NC(=O)COc2ccccc2OC)n1	MrgX1 PAM 12.4 | MrgX1 allo conf inactive | HEK293 Ca flux inactive | HEK293 Ca counter inactive | HEK293 Ca cntr2 inactive
COc1ccc(Cl)cc1N(CC(=O)Nc1cccc(SC)c1)S(C)(=O)=O	MrgX1 PAM 8.3 | MrgX1 allo conf inactive | HEK293 Ca flux inactive | HEK293 Ca counter inactive | HEK293 Ca cntr2 inactive
COC(=O)[C@@]1(Cc2ccc(OC)cc2)[C@H]2c3cc(C(=O)N(C)C)n(Cc4c(CO)[nH]cc(C)c4=O)c3C[C@H]2CN1C(=O)c1ccccc1	none
CCCNC(=O)CN1CCC(c2nc3ccccc3[nH]2)CC1	MrgX1 PAM 11.6 | MrgX1 allo conf inactive | HEK293 Ca flux inactive | HEK293 Ca counter inactive | HEK293 Ca cntr2 inactive
CC1CCCN(S(=O)(=O)c2ccc(C(=O)Nc3nnc(-c4ccccc4Cl)o3)cc2)C1 (stereo unspecified)	MrgX1 PAM 8.73 | MrgX1 allo conf inactive | HEK293 Ca flux inactive | HEK293 Ca counter inactive | HEK293 Ca cntr2 inactive
O=C(Nc1ccccc1)c1cccc(S(=O)(=O)NC2CCCC2)c1	none
COc1ccc(/C=C(\C#N)c2nc3ccccc3[nH]2)cc1O	none (no result: MrgX1 PAM, MrgX1 antag, MrgX1 ag)
O=C1CCCC(O)=C1Sc1cc(Cl)c(Cl)cc1Cl	none
CCOC(=O)Cc1csc(NC(=O)c2ccc(Br)cc2)n1	MrgX1 PAM 11.6 | MrgX1 allo conf inactive | HEK293 Ca flux inactive | HEK293 Ca counter inactive | HEK293 Ca cntr2 inactive
CC(=O)Nc1ccc(NC(=O)CS(=O)(=O)c2cn(CC(=O)N3CCC(C)CC3)c3ccccc23)cc1	none
O=[N+]([O-])c1cncc([N+](=O)[O-])c1Nc1ccccc1Cl	none
CCc1ccc(C(N)=S)cc1	MrgX1 PAM 9 | MrgX1 allo conf inactive | HEK293 Ca flux inactive | HEK293 Ca counter inactive | HEK293 Ca cntr2 inactive

Screening results: PubChem BioAssay, Johns Hopkins Ion Channel Center
